Consider seven compounds from ChEMBL document CHEMBL3120084, “Structure-function relationships of Nile blue (EtNBS) derivatives as antimicrobial photosensitizers” (Eur J Med Chem, 2014).

Data set [1] has as its system Staphylococcus aureus. Description: Drug uptake in Staphylococcus aureus 8325-4 incubated for 10 mins in dark by fluorescence analysis. It counts as ADME, organism-based. Conditions: in vivo. The gist of the method:
(§1)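 Cells (10^8/ml) held with compound at 0.05-10 μM for 10 min in dark at room temperature. They were then pelleted, washed twice in PBS and lysed in RIPA for 30 min at room temperature. Lysate fluorescence was read at compound-specific wavelengths and converted with per-compound calibration curves. Values were normalized to protein measured by BCA against BSA standards.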

The test system of data set [2] is Escherichia coli. As to the kind of experiment: Dark toxicity against Escherichia coli ATCC 53868 at 50 uM after 10 mins. It counts as organism-based. The conditions noted are these: in vivo. An outline of the steps: (§2)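 Dark controls: 10^8 CFU/ml in PBS with photosensitizer for 10 min at room temperature, no illumination. Solvent controls contained 2% DMA. Viability read as CFU after serial dilution, plating on nutrient agar and 18 h dark incubation at 37°C; triplicate.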

For data set [3], the system named is Acinetobacter baumannii. As to the kind of experiment: Drug uptake in Acinetobacter baumannii ATCC 51393 incubated for 10 mins in dark by fluorescence analysis. The conditions noted are these: in vivo. It counts as ADME, organism-based. An outline of the steps:
as §1

Data set [4] can be described thus: Octanol-phosphate buffered saline partition coefficient, log P of the compound at 100 uM after 30 mins. It counts as physicochemical. An outline of the steps:
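Compound (100 μM) in 1.5 mL octanol plus 1.5 mL PBS, stirred overnight at room temperature, then left 30 min for phases to separate. Each phase was read by absorbance at the compound's peak, undiluted and diluted 1:2 and 1:10. Log10 of the octanol/PBS ratio is reported.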

The test system of data set [5] is Acinetobacter baumannii. Description: Dark toxicity against Acinetobacter baumannii ATCC 51393 at 50 uM after 10 mins. It counts as organism-based. Conditions: in vivo. An outline of the steps:
as §2

In data set [6] the test system is Escherichia coli. Description: Drug uptake in Escherichia coli ATCC 53868 incubated for 10 mins in dark by fluorescence analysis. Type of data set: ADME, organism-based. The conditions noted are these: in vivo. An outline of the steps: as §1
Data set [7] in a line: Induction of reactive oxygen species generation at 5 uM using hydroxyphenyl-fluorescein probe by microplate spectrophotometer analysis in presence of 1 J/cm'2 to 15 J/cm'2 of light. It counts as physicochemical. The gist of the method:
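Cell-free assay in PBS: compound at 5 μM final with HPF probe at 5 μM final, 4 wells per group. 635-nm light given in sequential doses of 1 to 15 J/cm2. Fluorescence read in slow kinetic mode at excitation 490 nm and emission 515 nm, 2 nm bandpass.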

Data set [8] has as its system Acinetobacter baumannii. As to the kind of experiment: Antimicrobial activity against Acinetobacter baumannii ATCC 51393 assessed as log reduction in bacterial CFU incubated for 10 mins prior to irradiation with 10 J/cm2 of light. Type of data set: functional. The gist of the method: (§3)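 Bacteria grown overnight in BHI broth at 37°C with shaking, refreshed 3 h, adjusted to OD600 0.5 (10^8 CFU/ml), pelleted and resuspended in PBS. Suspensions held with photosensitizer (0.1-100 μM, diluted from 5 mM DMA stock) 10 min in dark at room temperature, then 635-nm light at 10 J/cm2 and 50 mW/cm2. Surviving CFU counted by serial dilution on nutrient agar after 18 h at 37°C; triplicates.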

Data set [9] has as its system Staphylococcus aureus. Description: Antimicrobial activity against Staphylococcus aureus 8325-4 assessed as log reduction in bacterial CFU incubated for 10 mins prior to irradiation with 10 J/cm2 of light. It counts as functional. An outline of the steps:
as §3

Data set [10] has as its system Enterococcus faecalis. Description: Dark toxicity against Enterococcus faecalis ATCC 29212 at 50 uM after 10 mins. It counts as organism-based. Conditions: in vivo. The gist of the method: as §2
The subject of data set [11] is Escherichia coli. Description: Antimicrobial activity against Escherichia coli ATCC 53868 assessed as log reduction in bacterial CFU incubated for 10 mins prior to irradiation with 10 J/cm2 of light. Type of data set: functional. An outline of the steps: as §3
The subject of data set [12] is Staphylococcus aureus. Description: Dark toxicity against Staphylococcus aureus 8325-4 at 50 uM after 10 mins. It counts as organism-based. The conditions noted are these: in vivo. The gist of the method:
as §2

The test system of data set [13] is Enterococcus faecalis. As to the kind of experiment: Antimicrobial activity against Enterococcus faecalis ATCC 29212 assessed as log reduction in bacterial CFU incubated for 10 mins prior to irradiation with 10 J/cm2 of light. Type of data set: functional. The gist of the method:
as §3

Data set [14] concerns Enterococcus faecalis. As to the kind of experiment: Drug uptake in Enterococcus faecalis ATCC 29212 incubated for 10 mins in dark by fluorescence analysis. Type of data set: ADME, organism-based. Conditions: in vivo. An outline of the steps:
as §1

A short description of data set [15]: Induction of reactive oxygen species generation at 5 uM using singlet oxygen sensor green probe by microplate spectrophotometer analysis in presence of 1 J/cm'2 to 15 J/cm'2 of light. It counts as physicochemical. An outline of the steps: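 Cell-free assay in PBS: compound at 5 μM final with SOSG probe at 5 μM final, 4 wells per group. 635-nm light given in sequential doses of 1 to 15 J/cm2. Fluorescence read in slow kinetic mode at excitation 505 nm and emission 525 nm.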

Data set [16] concerns Enterococcus faecalis. As to the kind of experiment: Dark toxicity against Enterococcus faecalis ATCC 29212 at 0.1 to 100 uM after 10 mins. It counts as organism-based. Conditions: in vivo. The gist of the method: as §2
Data set [17] relates to Escherichia coli. As to the kind of experiment: Dark toxicity against Escherichia coli ATCC 53868 at 0.1 to 100 uM after 10 mins. Type of data set: organism-based. The conditions noted are these: in vivo. The gist of the method: as §2
In data set [18] the test system is Acinetobacter baumannii. As to the kind of experiment: Dark toxicity against Acinetobacter baumannii ATCC 51393 at 0.1 to 100 uM after 10 mins. Type of data set: organism-based. The conditions noted are these: in vivo. An outline of the steps: as §2
Data set [19] has as its system Staphylococcus aureus. As to the kind of experiment: Dark toxicity against Staphylococcus aureus 8325-4 at 0.1 to 100 uM after 10 mins. Type of data set: organism-based. The conditions noted are these: in vivo. An outline of the steps:
as §2

Each structure is given as a SMILES string. Calls of active or inactive are those of the source. No cut-off for these calls is given here. Some results are limits rather than exact numbers.

For `CC/N=c1/cc2sc3cc(N(CC)CC)ccc3nc-2c2ccccc12.Cl`, the Drug uptake entry in data set [1], in data set [3], in data set [6] and in data set [14] was “Active” in each case. Besides, the Activity result in [2] was “Toxic”; in [5], “Toxic”; in [7], “Active”; in data set [10], “Toxic”; in [12], “Non-toxic”; in data set [15], “Active”. In addition, in data set [4], the lipophilicity (logP) (commonly a log measure of how a compound divides between an organic and an aqueous phase) at 0.5 h, 100 µM was determined as 2.87. In addition, the log10cfu in data set [8], in data set [9], in data set [11] and in [13] was >6 throughout.
Consider `CCCS(=O)(=O)N(CC)c1cccc2c3nc4ccc(N(CC)CC)cc4sc-3c/c(=N\CC)c12.Cl`, for which the Drug uptake entry in data set [1], in data set [3], in data set [6] and in [14] was “Active” each time. Further, the Activity result was “Non-toxic” in [16]; “Toxic” in [17]; “Non-toxic” in data set [18]; “Active” in data set [7]; “Non-toxic” in [19]; “Active” in data set [15]. In data set [4], the logP at 0.5 h, 100 µM came to 2.45. In addition, the result in [8] and in data set [11] was inactive. The log10cfu in [9] is recorded as >5.
`CCN(CC)c1ccc2nc3c4ccccc4/c(=N\CCNC(=N)N)cc-3sc2c1.Cl.Cl`: the Drug uptake result in data set [1], in data set [3], in data set [6] and in data set [14] was “Active” throughout. Also, the Activity entry is “Toxic” in data set [16]; “Toxic” in data set [18]; “Active” in data set [7]; “Toxic” in [19]; “Active” in data set [15]. For the same compound, the logP at 0.5 h, 100 µM in data set [4] came to 0.49. For the same compound, the log10cfu in data set [8], in [9], in data set [11] and in data set [13] was >5 each time.
Turning to `CC/N=c1/cc2sc3cc(N(CC)CC)ccc3nc-2c2c(NC(C)=O)cccc12.Cl`, the lipophilicity (logP) at 0.5 h, 100 µM in [4] was 1.36. For the same compound, the Activity entry was “Toxic” in data set [17], “Toxic” in data set [18], “Active” in [7] and “Active” in data set [15]. For the same compound, the result in [8] and in data set [11] was inactive.
With `CC/N=c1/cc2sc3cc(N(CC)CC)ccc3nc-2c2c(N)cccc12.Cl`, the Drug uptake entry in [1], in [3], in data set [6] and in data set [14] was “Active” throughout. For the same compound, in data set [4], the logP at 0.5 h, 100 µM was 1.77. The result in [7] and in [15] was Active. For the same compound, the log10cfu in data set [9] is <3.
`CCCS(=O)(=O)N(CC)c1cccc2/c(=N\CC)cc3sc4cc(N(CC)CC)ccc4nc-3c12.Cl`: the Drug uptake entry in data set [1], in data set [3], in data set [6] and in data set [14] was “Active” throughout. Besides, the Activity entry in data set [16] is on record as “Toxic”; in data set [7], “Active”; in data set [19] it was “Toxic”; in data set [15] it was “Active”. For the same compound, the lipophilicity (logP) at 0.5 h, 100 µM in data set [4] is 2.19. Also, the result in [8] and in [11] was inactive. Further, the log10cfu in [9] was 4; in data set [13] it was >5.
Regarding `CC/N=c1/cc2sc3cc(N(CC)CC)ccc3nc-2c2c([N+](=O)[O-])cccc12.Cl`, the Drug uptake result in data set [1], in data set [3], in data set [6] and in data set [14] was “Active” throughout. Further, the Activity entry in [16] is given as “Toxic”; in data set [7], “Active”; in data set [19] it was “Toxic”; in [15] it was “Active”. For the same compound, the logP at 0.5 h, 100 µM in data set [4] was determined as 2.03. The log10cfu in data set [9] and in data set [13] was 5 in each case.
